Data taken from ChEMBL document CHEMBL1123290, “Synthesis, antimalarial activity, and quantitative structure-activity relationships of tebuquine and a series of related 5-[(7-chloro-4-quinolinyl)amino]-3-[(alkylamino)methyl] [1,1'-biphenyl]-2-ols and N omega-oxides” (1986).

Experiments:
Format in all cases: functional
Plasmodium berghei [1] = test: Antimalarial activity as 60-day survivors in infected mice (Mus musculus) after single 320mg/kg subcutaneous dose 72 hr post infection
In short: (§1)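 Mice were infected with a normal drug-sensitive Plasmodium berghei strain. At 72 h postinfection each received one subcutaneous dose of compound dissolved or suspended in peanut oil, in five-mouse groups per dose. The read-out was the number of mice alive at 60 days postinfection, which were scored as cured.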

Plasmodium berghei [2] = test: Difference in mean survival time in mice (Mus musculus) (control = 6.2 days) after single 40mg/kg subcutaneous dose 72hr post infection
Plasmodium berghei [3] = test: Change in mean survival time for control (average 6.2 days) versus treated mice (Mus musculus) 72 hrs after 5 mg/kg subcutaneous dose
Plasmodium berghei [4] = test: Change in mean survival time for control (average 6.2 days) versus treated mice (Mus musculus) 72 hrs after 10 mg/kg subcutaneous dose
Mus musculus [5] = test: Antimalarial activity, administered as a single subcutaneous dose of 80 mg/kg, 72 hrs post infection measured as number of mice (Mus musculus) surviving at 60 days post infection; in short: as §1
Plasmodium berghei [6] = test: (§2) Change in mean survival time for control (average 6.2 days) versus treated mice (Mus musculus) 72 hrs after […] subcutaneous dose
Plasmodium berghei [7] = test: Change in mean survival time for control (average 6.2 days) versus treated mice (Mus musculus) 72 hrs after 20 mg/kg subcutaneous dose
Plasmodium berghei [8] = test: Change in mean survival time for control (average 6.2 days) versus treated mice (Mus musculus) 72 hrs after 160 mg/kg subcutaneous dose
Plasmodium berghei [9] = test: Change in mean survival time for control (average 6.2 days) versus treated mice (Mus musculus) 72 hrs after 640 mg/kg subcutaneous dose
Plasmodium berghei [10] = test: Change in mean survival time for control (average 6.2 days) versus treated mice (Mus musculus) 72 hrs after 320 mg/kg subcutaneous dose
Mus musculus [11] = test: Antimalarial activity of compound administered as a single subcutaneous dose of 5mg/kg, 72-h postinfection measured as number of mice (Mus musculus) surviving at 60 days postinfection; in short: as §1
Plasmodium berghei [12] = test: Antimalarial activity as 60-day survivors in Plasmodium berghei infected mice (Mus musculus) after single 160mg/kg subcutaneous dose 72 hr post infection; in short: as §1
Plasmodium berghei [13] = test: Antimalarial activity as 60-day survivors in infected mice (Mus musculus) after single 20 mg/kg subcutaneous dose 72hr post infection; in short: as §1
Mus musculus [14] = test: Antimalarial activity, administered as a single subcutaneous dose of 640 mg/kg, 72 hrs post infection measured as number of mice (Mus musculus) surviving at 60 days post infection; in short: as §1
Plasmodium berghei [15] = test: Change in mean survival time for control (average 6.2 days) versus treated mice (Mus musculus) 72 hrs after […] subcutaneous dose
Mus musculus [16] = test: Antimalarial activity, administered as a single subcutaneous dose of 40 mg/kg, 72 hrs post infection measured as number of mice (Mus musculus) surviving at 60 days post infection; in short: as §1
Plasmodium berghei [17] = test: Antimalarial activity in primary screen
Plasmodium berghei [18] = test: Change in mean survival time for control (average of 6.2 days) versus treated mice (Mus musculus) 72 hrs after 80 mg/kg subcutaneous dose
Mus musculus [19] = test: Compound was evaluated for parenteral antimalarial activity against Plasmodium berghei in mice (Mus musculus) after single dose (40 mg/kg subcutaneous); no of mice (Mus musculus) surviving at 60 days post infection, 3 cured; in short: as §1
Mus musculus [20] = test: Antimalarial activity of compound administered as a single subcutaneous dose of 10mg/kg, 72 hrs post infection measured as number of mice (Mus musculus) surviving at 60 days post infection; in short: as §1
Plasmodium berghei [21] = test: Change in mean survival time in control (average 6.2 days) versus treated mice (Mus musculus) after 80 mg/kg subcutaneous dose
Plasmodium berghei [22] = test: Change in mean survival time of Plasmodium berghei infected mice (Mus musculus) after […] subcutaneous dose
Plasmodium berghei [23] = test: Change in mean survival time for control (average 6.2 days) versus treated mice (Mus musculus) after 20 mg/kg subcutaneous dose
Plasmodium berghei [24] = test: Change in mean survival time for control (average 6.2 days) versus treated mice (Mus musculus) after 40 mg/kg subcutaneous dose
Plasmodium berghei [25] = test: Change in mean survival time for control (average 6.2 days) versus treated mice (Mus musculus) after 160 mg/kg subcutaneous dose
Plasmodium berghei [26] = test: Change in mean survival time for control (average 6.2 days) versus treated mice (Mus musculus) after 320 mg/kg subcutaneous dose
Plasmodium berghei [27] = test: Difference in mean survival time of Plasmodium berghei infected mice (Mus musculus) after 10 mg/kg subcutaneous dose
Plasmodium berghei [28] = test: Change in mean survival time of Plasmodium berghei infected mice (Mus musculus) after 5 mg/kg subcutaneous dose
Plasmodium berghei [29] = test: as §2; remark: listed apart in the source
Plasmodium berghei [30] = test: Change in mean survival time of Plasmodium berghei infected mice (Mus musculus) on 1.25 mg/kg subcutaneous dose
Mus musculus [31] = test: Delta MST, difference in mean survival time of the control mice (an average of 6.2 days) from the mean survival time of the treated mice after a single dose of (mg/kg sc) 1.25
Mus musculus [32] = test: Antimalarial activity of compound administered as a single subcutaneous dose of 40 mg/kg, 72-h postinfection measured as number of mice (Mus musculus) surviving at 60 days postinfection; in short: as §1
Mus musculus [33] = test: Antimalarial activity of compound administered as a single subcutaneous dose of 80mg/kg, 72-h postinfection measured as number of mice (Mus musculus) surviving at 60 days postinfection; in short: as §1
Mus musculus [34] = test: Antimalarial activity of compound administered as a single subcutaneous dose of 320 mg/kg, 72 hrs post infection measured as number of mice (Mus musculus) surviving at 60 days post infection; in short: as §1
Mus musculus [35] = test: Antimalarial activity of compound administered as a single subcutaneous dose of 20 mg/kg, 72 hrs post infection measured as number of mice (Mus musculus) surviving at 60 days post infection; in short: as §1
Mus musculus [36] = test: Antimalarial activity of compound administered as a single subcutaneous dose of 160mg/kg, 72-h postinfection measured as number of mice (Mus musculus) surviving at 60 days postinfection; in short: as §1
Mus musculus [37] = test: Compound was evaluated for parenteral antimalarial activity against Plasmodium berghei in mice (Mus musculus) after single dose (80 mg/kg subcutaneously)
Mus musculus [38] = test: Compound was evaluated for parenteral antimalarial activity against Plasmodium berghei in mice (Mus musculus) after single dose (mg/kg subcutaneously) 40
Mus musculus [39] = test: Compound was evaluated for parenteral antimalarial activity against Plasmodium berghei in mice (Mus musculus) after single dose (mg/kg subcutaneously) 20

| SMILES | No. of mice cured (Plasmodium berghei [1]) | Delta MST (Plasmodium berghei [2]) | Delta MST (Plasmodium berghei [3]) | Delta MST (Plasmodium berghei [4]) | No. of mice cured (Mus musculus [5]) | Delta MST (Plasmodium berghei [6]) | Delta MST (Plasmodium berghei [7]) | Delta MST (Plasmodium berghei [8]) | Delta MST (Plasmodium berghei [9]) | Delta MST (Plasmodium berghei [10]) | No. of mice cured (Mus musculus [11]) | No. of mice cured (Plasmodium berghei [12]) | No. of mice cured (Plasmodium berghei [13]) | No. of mice cured (Mus musculus [14]) | Delta MST (Plasmodium berghei [15]) | No. of mice cured (Mus musculus [16]) | ED30 (Plasmodium berghei [17]) | Delta MST (Plasmodium berghei [18]) | No. of mice cured (Mus musculus [20]) | other results |
| --- | --- | --- | --- | --- | --- | --- | --- | --- | --- | --- | --- | --- | --- | --- | --- | --- | --- | --- | --- | --- |
| CCN(CC)Cc1cc(Nc2ccnc3cc(Cl)ccc23)cc(-c2cccc(F)c2)c1O | 1 | 25.1 days | 5.6 days | 23.2 days | 2 | 0.4 days | 23.6 days | 14.8 days | 15.8 days | 13.8 days | 1 | 3 | 2 | 3 | 1.8 days | 3 | 12.4 mg/kg | 12.8 days | – | – |
| CCN(CC)Cc1cc(Nc2ccnc3cc(Cl)ccc23)cc(-c2cccc(C(F)(F)F)c2)c1O | 3 | 31.4 days | 13.5 days | 15.2 days | 2 | 0.5 days | 23.7 days | 21.9 days | 17.9 days | 21.9 days | – | 4 | – | 3 | 9.7 days | – | 16.3 mg/kg | 28.2 days | 1 | No. of mice cured (Mus musculus [19]): 3 |
| CC(C)(C)NCc1cc(Nc2cc[n+]([O-])c3cc(Cl)ccc23)cc(-c2ccc(Cl)cc2)c1O | 4 | – | – | – | 2 | – | – | – | – | – | 1 | 3 | 4 | 4 | – | 4 | – | – | 1 | Delta MST (Plasmodium berghei [21]): 20.6 days; Delta MST (Plasmodium berghei [22]): 0.2 days; Delta MST (Plasmodium berghei [23]): 28.9 days; Delta MST (Plasmodium berghei [24]): 24.9 days; Delta MST (Plasmodium berghei [25]): 13.4 days; Delta MST (Plasmodium berghei [26]): 13.9 days; Delta MST (Plasmodium berghei [27]): 26.3 days; Delta MST (Plasmodium berghei [28]): 11.4 days; Delta MST (Plasmodium berghei [29]): 13.9 days; Delta MST (Plasmodium berghei [30]): 0 days; Delta MST (Mus musculus [31]): 0 |
| CC(C)CNCc1cc(Nc2ccnc3cc(Cl)ccc23)cc(-c2ccc(Cl)cc2)c1O | – | – | 5.2 days | 14.8 days | – | 0.8 days | 19.6 days | 4.9 days | 13.4 days | 11.3 days | – | – | – | – | 2 days | – | – | – | – | No. of mice cured (Mus musculus [32]): 5; No. of mice cured (Mus musculus [33]): 5; No. of mice cured (Mus musculus [34]): 2; No. of mice cured (Mus musculus [35]): 2; No. of mice cured (Mus musculus [36]): 2 |
| CCC(C)NCc1cc(Nc2cc[n+]([O-])c3cc(Cl)ccc23)cc(-c2ccc(Cl)cc2)c1O (stereo not given) | 3 | – | – | – | 3 | – | – | – | – | – | – | 4 | 3 | 3 | – | 2 | – | – | – | Delta MST (Plasmodium berghei [21]): 23.6 days; Delta MST (Plasmodium berghei [22]): 1.6 days; Delta MST (Plasmodium berghei [23]): 22.6 days; Delta MST (Plasmodium berghei [24]): 21.3 days; Delta MST (Plasmodium berghei [25]): 14.6 days; Delta MST (Plasmodium berghei [26]): 17.1 days; Delta MST (Plasmodium berghei [27]): 7.2 days; Delta MST (Plasmodium berghei [28]): 3.6 days; Delta MST (Plasmodium berghei [30]): 0 days; Delta MST (Mus musculus [31]): 0 |
| CC(C)(C)NCc1cc(Nc2ccnc3cc(Cl)ccc23)cc(-c2ccc(Cl)cc2)c1O [TEBUQUINE] | 1 | 19.9 days | 11.4 days | – | 3 | 0.3 days | 14.9 days | 14.9 days | 17.1 days | 16.4 days | 1 | 2 | 3 | – | 2.3 days | 4 | – | – | 2 | – |
| CCN(CC)Cc1cc(Nc2cc[n+]([O-])c3cc(Cl)ccc23)cc(-c2ccc(C(F)(F)F)cc2)c1O | 2 | – | – | – | 3 | – | – | – | – | – | – | 3 | 2 | 1 | – | 2 | 7.4 mg/kg | – | 1 | Delta MST (Plasmodium berghei [21]): 19.7 days; Delta MST (Plasmodium berghei [22]): 2.6 days; Delta MST (Plasmodium berghei [23]): 33.6 days; Delta MST (Plasmodium berghei [24]): 28.6 days; Delta MST (Plasmodium berghei [25]): 13.2 days; Delta MST (Plasmodium berghei [26]): 12.7 days; Delta MST (Plasmodium berghei [27]): 27.9 days; Delta MST (Plasmodium berghei [28]): 13.6 days; Delta MST (Plasmodium berghei [29]): 16.5 days; Delta MST (Plasmodium berghei [30]): 0.2 days |
| CCC(C)NCc1cc(Nc2ccnc3cc(Cl)ccc23)cc(-c2ccc(Cl)cc2)c1O (stereo not given) | 1 | 15 days | 11 days | 23.6 days | 3 | 0.2 days | 21 days | 14.2 days | – | 12.5 days | – | – | 3 | – | 2 days | – | – | 14 days | – | No. of mice cured (Mus musculus [32]): 4 |
| CCN(CC)Cc1cc(Nc2ccnc3cc(Cl)ccc23)cc(-c2cccnc2)c1O | 4 | 20.3 days | 10.6 days | 8.6 days | 1 | 1.8 days | 13.6 days | 18.8 days | 34.8 days | 37.8 days | 1 | 4 | 1 | 3 | 5.4 days | 1 | 31 mg/kg | 19.6 days | 1 | – |
| CCN(CC)Cc1cc(Nc2cc[n+]([O-])c3cc(Cl)ccc23)cc(CN(CC)CC)c1O | 3 | – | – | – | – | – | – | – | – | – | – | 1 | – | 3 | – | – | – | – | – | Delta MST (Mus musculus [37]): 8.5 days; Delta MST (Mus musculus [38]): 6.9 days; Delta MST (Mus musculus [39]): 3.9 days |
| CC(C)(C)NCc1cc(Nc2ccnc3cc(Cl)ccc23)cc(-c2ccccc2)c1O | – | 20.2 days | 13.7 days | 29.5 days | – | 0.3 days | 14.8 days | 12.8 days | 13 days | 12.3 days | – | – | – | 1 | 5.3 days | – | – | 27.3 days | – | No. of mice cured (Mus musculus [32]): 2; No. of mice cured (Mus musculus [33]): 1; No. of mice cured (Mus musculus [34]): 1; No. of mice cured (Mus musculus [35]): 1; No. of mice cured (Mus musculus [36]): 1 |
